{"source": "PubChem BioAssay AID1656", "about": "(Sanford-Burnham Center for Chemical Genomics, 2009)", "note": "Among all 240,000 compounds or so, about 950 (0.4%) were called active.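 Rule for the calls: active = lipid droplet intensity inhibited by at least 50%, with more than 500 cells counted; inconclusive = wells with under 300 cells, treated as cytotoxic; inactive = the rest.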 This excerpt belongs to a sample that is enriched for actives."}
{"experiment": "inhibitors of hepatocyte lipid droplet formation, primary screen, imaging, high-throughput imaging, BODIPY stain (AID 1656);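 for cell count: cells counted across two imaged fields per well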", "conditions": "AML12 mouse hepatocytes, oleate lipid droplets, at 6.5 µM; cell count: measured here: cell count, cytotoxicity flag; inhibition: stronger effect = higher value", "procedure,_shortened": "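Test system: AML12 mouse liver cells; schedule: overnight exposure; technique: high-content imaging of BODIPY-stained droplets and DAPI nuclei; read-out: % inhibition of corrected integrated BODIPY droplet signal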", "units": {"cell count": "cells"}}
{"smiles": "COc1cc(/C=N/NC(=O)c2ccoc2C)ccc1OCCN1CCCCC1", "cell count": 729, "inhibition": "4.7% (inactive)"}
{"smiles": "Cc1cc(NC(=O)CSc2nc(C(C)C)nc3sc4c(c23)CCC(C)C4)no1", "note": "(stereo unspecified)", "cell count": 668, "inhibition": "105% (active)"}
{"smiles": "Cc1ccc(NC(=O)CN2CCc3ccccc3C2)cc1", "cell count": 793, "inhibition": "7.1% (inactive)"}
{"smiles": "O=C(N/C(=C\\c1ccc([N+](=O)[O-])cc1)C(=O)N1CCOCC1)c1cccc(Br)c1", "cell count": 652, "inhibition": "-42.9% (inactive)"}
{"smiles": "CC1CCN(CCCNC(=O)CN2C(=O)CSc3ccc(S(=O)(=O)N4CCCCC4)cc32)CC1", "cell count": 719, "inhibition": "8% (inactive)"}
{"smiles": "Cc1sc2nc(SCCO)n(-c3ccccc3)c(=O)c2c1C", "cell count": 835, "inhibition": "-15% (inactive)"}
{"smiles": "CSCCC(NS(=O)(=O)c1ccccc1F)C(=O)N1CC=C(c2ccccc2)CC1", "note": "(stereo unspecified)", "cell count": 678, "inhibition": "-35.6% (inactive)"}
{"smiles": "COc1cccc(/C=C(/CC(=O)Nc2ccc(N3CCOCC3)cc2)c2nc3ccccc3s2)c1", "cell count": 578, "inhibition": "77.8% (active)"}
{"smiles": "Cn1c(=O)cc(SCC(=O)N2CCCC2)c2cc(Cl)ccc21", "cell count": 775, "inhibition": "9% (inactive)"}
{"smiles": "COCCCNC(=O)CN1C(=O)CSc2ccc(S(=O)(=O)N3CCOCC3)cc21", "cell count": 798, "inhibition": "59.7% (active)"}
{"smiles": "O=[N+]([O-])c1cc(C(F)(F)F)ccc1NN=C1CCCC1", "cell count": 631, "inhibition": "1.6% (inactive)"}
{"smiles": "N#C/C(=C\\C1=C(N2CCOCC2)C(=C\\c2ccccc2)/CC1)C(=O)Nc1ccccc1F", "cell count": 430, "inhibition": "56.4% (active)"}
{"smiles": "COc1ccc(C(=O)NC2CC(C)(C)Cc3c2cnn3-c2ccccc2C)o1", "note": "(stereo unspecified)", "cell count": 621, "inhibition": "-21% (inactive)"}
{"smiles": "CC1CCN(C(=S)NC(=O)c2ccccc2Br)CC1", "cell count": 661, "inhibition": "-5.4% (inactive)"}
{"smiles": "O=C(CSc1nc2nccnc2c(=O)n1Cc1cccs1)Nc1ccccc1F", "cell count": 782, "inhibition": "2.9% (inactive)"}
{"smiles": "CCCCN(CCCC)CCCNC(=O)CN1C(=O)COc2ccc(S(=O)(=O)N3CCC(C)CC3)cc21", "cell count": 789, "inhibition": "10.1% (inactive)"}
{"smiles": "CCOC(=O)c1cccc(NC(=O)CCc2nnc3ccc(N4CCOCC4)nn23)c1", "cell count": 652, "inhibition": "-5.8% (inactive)"}
{"smiles": "CCC1=Nc2cc(C(=O)NCCN3CCCC3)ccc2Sc2ccc(C)cc21", "cell count": 726, "inhibition": "4.6% (inactive)"}
{"smiles": "COc1ccc(C)cc1N(C(=O)Cn1nnc(-c2ccc(C)o2)n1)C(C(=O)NC1CCCC1)c1ccncc1", "note": "(stereo unspecified)", "cell count": 749, "inhibition": "-20.1% (inactive)"}
{"smiles": "COc1ccc(-c2csc(NC(=O)CCCc3cccs3)n2)cc1", "cell count": 687, "inhibition": "-3.2% (inactive)"}
{"smiles": "CCN1C(=O)/C(=C2/Sc3ccccc3N2CCCS(=O)(=O)O)SC1=S", "cell count": 691, "inhibition": "-5.7% (inactive)"}
{"smiles": "CC(C)c1ccc(N(C(=O)c2ccco2)C(C(=O)NC2CCCC2)c2cccnc2)cc1", "note": "(stereo unspecified)", "cell count": 761, "inhibition": "-17.7% (inactive)"}
{"smiles": "COc1ccccc1CCNS(=O)(=O)c1cc2c3c(c1)C(C)C(=O)N3CCC2", "note": "(stereo unspecified)", "cell count": 707, "inhibition": "-4% (inactive)"}
{"smiles": "COc1cccc(OCC(O)CNC(=O)c2oc3c(C)c(C)ccc3c2C)c1", "note": "(stereo unspecified)", "cell count": 871, "inhibition": "-0.2% (inactive)"}
{"smiles": "COc1ccc(-c2nonc2NC(=O)c2oc3ccc(F)cc3c2C)cc1OC", "cell count": 738, "inhibition": "39.5% (inactive)"}
{"smiles": "Cc1c(C(=O)NCC(c2ccco2)N2CCCC2)oc2ccc(Cl)cc12", "note": "(stereo unspecified)", "cell count": 736, "inhibition": "2.8% (inactive)"}
{"smiles": "CC(NC(=O)c1cccc2ccccc12)c1ccc2c(c1)CCCC2", "note": "(stereo unspecified)", "cell count": 688, "inhibition": "57.9% (active)"}
{"smiles": "Cc1ccc(O)c(/C=N/NC(=O)COc2ccc3c(C)cc(=O)oc3c2)c1", "cell count": 786, "inhibition": "-1.7% (inactive)"}
{"smiles": "Cc1ccc(-n2nc3c(=O)n(C(C)C(=O)NCc4ccc5c(c4)OCO5)nc(C)c3c2C)cc1", "note": "(stereo unspecified)", "cell count": 665, "inhibition": "15.4% (inactive)"}
{"smiles": "O=C(Nc1ccc(F)cc1)c1ccc(S(=O)(=O)NCc2cccnc2)cc1", "cell count": 806, "inhibition": "-51.8% (inactive)"}
{"smiles": "O=[N+]([O-])c1ccccc1N/N=C1\\CCc2ccccc21", "cell count": 658, "inhibition": "60.3% (active)"}
{"smiles": "CC(C)c1ccc2oc(=O)cc(CN3CCN(Cc4ccccc4)CC3)c2c1", "cell count": 850, "inhibition": "-0.8% (inactive)"}
{"smiles": "COc1ccc(/C=C(/CC(=O)Nc2ccc(C)cc2)c2nc3ccccc3s2)cc1", "cell count": 713, "inhibition": "-0.1% (inactive)"}
{"smiles": "Cc1ccc(N2C(=O)C(NC(=O)c3c(F)cccc3F)(C(F)(F)F)C3=C2CC(C)(C)CC3=O)cc1", "note": "(stereo unspecified)", "cell count": 635, "inhibition": "63.8% (active)"}
{"smiles": "COc1ccccc1NC(=O)CCCc1c[nH]c2ccccc12", "cell count": 740, "inhibition": "-19.1% (inactive)"}
{"smiles": "COc1ccc(NC(=O)CN2C(=O)CSc3ccc(S(=O)(=O)N4CCC(C)CC4)cc32)cc1", "cell count": 698, "inhibition": "-8.1% (inactive)"}
{"smiles": "CCCSc1nc2sc3c(c2c(=O)n1-c1ccc(OC)cc1)CCN(C)C3", "cell count": 816, "inhibition": "11.2% (inactive)"}
{"smiles": "CC(=O)c1ccc(N2CCN(C(=O)C3CCN(S(=O)(=O)c4ccc5c(c4)CC(C)N5C(=O)C4CC4)CC3)CC2)cc1", "note": "(stereo unspecified)", "cell count": 672, "inhibition": "-0.3% (inactive)"}
{"smiles": "Cc1ccccc1OCC(=O)Nc1ccc(S(=O)(=O)N2CCOCC2)cc1", "cell count": 768, "inhibition": "-7.1% (inactive)"}
{"smiles": "Cc1cccn2c(=O)c(/C=C(\\C#N)C(N)=O)c(N3CCCCCC3)nc12", "cell count": 788, "inhibition": "1.2% (inactive)"}
{"smiles": "COc1ccc(Cl)cc1NC(=O)CN(C)C(=O)CCCc1c[nH]c2ccccc12", "cell count": 812, "inhibition": "53.5% (active)"}
{"smiles": "COc1ccc(C(C(=O)NC(C)(C)C)N(Cc2ccc(F)cc2)C(=O)CCC(=O)Nc2cc(C)on2)cc1", "note": "(stereo unspecified)", "cell count": 757, "inhibition": "96.7% (active)"}
{"smiles": "COc1ccc(OC)c(CNC(=O)CCc2nc(-c3cccs3)no2)c1", "cell count": 746, "inhibition": "-2% (inactive)"}
{"smiles": "Cc1c(C=O)c2ccccc2n1CCOc1ccccc1", "cell count": 839, "inhibition": "-1% (inactive)"}
{"smiles": "COc1ccc(C(=O)Nc2ccccc2C(=O)NCc2ccco2)cc1", "cell count": 738, "inhibition": "-20.2% (inactive)"}
{"smiles": "CSc1ccccc1C(=O)NCc1ccccc1", "cell count": 673, "inhibition": "4% (inactive)"}
{"smiles": "COc1ccc(CCNC(=O)CS(=O)(=O)Cc2nc(-c3ccc(C)cc3)oc2C)cc1OC", "cell count": 750, "inhibition": "11.2% (inactive)"}
{"smiles": "COc1cccc(N2CCN(c3ccc4nnc(CCC(=O)N5CCN(C)CC5)n4n3)CC2)c1", "cell count": 633, "inhibition": "-28.1% (inactive)"}
{"smiles": "O=C(c1ccccc1)N1N=C(c2ccccc2O)CC1c1ccc(Br)cc1", "note": "(stereo unspecified)", "cell count": 868, "inhibition": "1.5% (inactive)"}
{"smiles": "O=S(=O)(c1ccc(Cl)cc1)c1nc(-c2ccco2)oc1N1CCCCC1", "cell count": 633, "inhibition": "-18% (inactive)"}
{"smiles": "CC(C)=CCCC(C)CN1CCC(n2nccc2NC(=O)c2ccccc2)CC1", "note": "(stereo unspecified)", "cell count": 722, "inhibition": "2.9% (inactive)"}
{"smiles": "CCN(CC)c1ccc(NC(=O)CCc2nnc3ccc(N4CCCCC4)nn23)c(C)c1", "cell count": 801, "inhibition": "3.4% (inactive)"}
{"smiles": "CCOc1ccc(-n2c(SCC(=O)OC)nc3sc4c(c3c2=O)CCN(C)C4)cc1", "cell count": 796, "inhibition": "4.9% (inactive)"}
